CCR6 antag: CCR6 receptor antagonists, primary screen, cell-based, CHO-K1, luminescence, beta-arrestin, uHTS. inhibition, % at 20 µM. AID 493098, 2011. hit rate 0.49% among 340,000. CHO-K1 CCR6 PathHunter beta-arrestin, CCL20-stimulated;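 active = compounds whose inhibition of the agonist-driven luminescence signal at 20 µM reaches about 50%, limit read from the data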;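 note: cells stimulated with CCL20 at 14 nM final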
Target sequence (P51684 whole entry, looked up): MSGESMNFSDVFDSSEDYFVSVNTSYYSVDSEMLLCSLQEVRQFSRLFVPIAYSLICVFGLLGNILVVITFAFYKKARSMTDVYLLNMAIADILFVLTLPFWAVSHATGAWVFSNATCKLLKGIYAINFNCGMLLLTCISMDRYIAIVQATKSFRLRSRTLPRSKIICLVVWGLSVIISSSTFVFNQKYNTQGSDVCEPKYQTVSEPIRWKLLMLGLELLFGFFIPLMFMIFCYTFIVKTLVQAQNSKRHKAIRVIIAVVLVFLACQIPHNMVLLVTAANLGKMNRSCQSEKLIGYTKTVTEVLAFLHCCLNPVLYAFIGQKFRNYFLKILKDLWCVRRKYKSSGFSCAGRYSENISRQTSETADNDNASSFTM
H9c2 TAG inh: inhibitors of triacylglycerol accumulation, primary screen, cell-based, uHTS, fluorescence, H9c2; hit rate 0.66% among 230,000; AID 651582, 2012; inhibition, % at 12.5 µM; H9c2 cells, Nile Red lipid (TAG) fluorescence; cells loaded with 200 µM oleic acid;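 active = pattern-corrected inhibition of lipid staining of at least 50% with the nuclear-stain viability signal not falling by more than 50%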
APJ ag: agonists of human apelin receptor APJ, primary screen, CHO-K1 cells, PathHunter beta-arrestin, luminescence; P35414; activation, % at 20 µM; hit rate 0.11% among 330,000; 0% DMSO wells, 100% apelin; AID 2520, 2010;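 active = activation more than six SD over the plate average, tested at 20 µM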
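Assay system: engineered CHO-K1 APJ arrestin reporter cells; Amount: 1000 CHO-K1 reporter cells seeded per well; Dosing: one dose, 20 µM compound, 1% DMSO; Times: compound stimulation 90 min at 25 °C, detection 60 min; Measured by: luminescent beta-gal fragment complementation, chemiluminescent substrate; Read-out: APJ–arrestin association signal; Controls: DMSO vs Apelin-13 10 nM.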
EBI2 block: EBI2 receptor antagonists, beta-arrestin recruitment, primary screen, cell-based, luminescence, 7a,25-OHC stimulation, uHTS; G-protein coupled receptor 183 (Homo sapiens), P32249; hit rate 0.81% among 360,000; inhibition, % at 5 µM; 7a,25-OHC stimulated; in the data active = inhibition above about 38%;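 note: enzyme fragment complementation signal reports receptor beta-arrestin coupling in cells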
APJ antagonist: antagonists of human apelin receptor APJ, primary screen, CHO-K1 cells, beta-arrestin complementation, luminescence | inhibition, % at 20 µM | P35414 | hit rate 0.32% among 330,000;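 active = inhibition above about 40% at 20 µM, limit read from the data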;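 note: cells challenged with 10 nM apelin-13 agonist together with compound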
CXCR6 block: CXCR6 receptor inhibitors, primary screen, cell-based, beta-arrestin, luminescence, CHO-K1 PathHunter, 1536-well; C-X-C chemokine receptor type 6 (Homo sapiens), O00574; inhibition, % at 20 µM; hit rate 0.36% among 360,000; AID 602244, 2012; in the data active = inhibition above about 34%, passing the limit was not always enough;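 note: antagonist mode with CXCL16 agonist at 10 nM final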
Target sequence (O00574 whole entry, looked up): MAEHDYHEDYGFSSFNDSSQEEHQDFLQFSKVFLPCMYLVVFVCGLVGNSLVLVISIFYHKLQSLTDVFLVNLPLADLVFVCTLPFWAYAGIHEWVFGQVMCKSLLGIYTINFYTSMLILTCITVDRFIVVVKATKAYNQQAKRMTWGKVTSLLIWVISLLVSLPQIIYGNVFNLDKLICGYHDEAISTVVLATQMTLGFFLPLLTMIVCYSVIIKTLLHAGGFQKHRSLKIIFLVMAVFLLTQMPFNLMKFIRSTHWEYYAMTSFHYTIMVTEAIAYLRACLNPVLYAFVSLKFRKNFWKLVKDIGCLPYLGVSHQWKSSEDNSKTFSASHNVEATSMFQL
EBI2 antag conf: EBI2 antagonist hit retest, beta-arrestin, confirmation, cell-based, single concentration, luminescence, 7a,25-OHC stimulation | shares compounds with EBI2 block | 7a,25-OHC antagonism | inhibition, % at 5 µM | hit rate 29% among 2,400 | AID 651997, 2013;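 active = inhibition of at least 50%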
EBI2 ag: EBI2 agonist activity of antagonist hits, confirmation, counter-screen for EBI2 antagonist project, cell-based, single concentration, agonist mode, luminescence | shares compounds with EBI2 block | 2,400 tested, under 10 active | activation, % at 5 µM | EBI2-expressing cells, 60 min; 0% vehicle, 100% 7α,25-dihydroxycholesterol control;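 active = activation of at least 50%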
bGal counter: E. coli beta-galactosidase enzyme inhibition, confirmation, counter-screen for EBI2 antagonist project, biochemical, luminescence, single concentration; shares compounds with EBI2 block; purified beta-galactosidase, luminescent Galacton Star, 15 min; inhibition, % at 5 µM; hit rate 1% among 2,400;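 active = replicate-average signal at least 3 plate SD below neutral wells, shown as high inhibition, flagging enzyme-inhibiting false positives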;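 note: higher means stronger loss of beta-gal luminescence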
Of the large screens only hits and unclear results are named; the others gave an inactive call (follow-up assays come after a bar, where shown); ! = not confirmed by another sample. Sampled rows, rich in hits. Any-hit rate of the full collection: about 1.9%.

COc1ccccc1C(=O)Nc1ccc(Cc2ccncc2)cc1	none (no result: H9c2 TAG inh, APJ ag)
CC(=O)O[C@H]1C(=O)[C@@]2(C)C([C@H](OC(=O)c3ccccc3)[C@]3(O)C[C@H](OC(=O)[C@H](O)[C@@H](NC(=O)c4ccccc4)c4ccccc4)C(C)=C1C3(C)C)[C@]1(OC(C)=O)CO[C@@H]1C[C@H]2O (some centres undefined)	none (no result: H9c2 TAG inh)
O=C(Nc1c(-c2ccc3c(c2)OCO3)[nH][nH]c1=O)c1ccccc1	none (no result: CCR6 antag, H9c2 TAG inh, APJ ag, APJ antagonist)
COc1cccc(SCC2(O)CCN(C(=O)c3ccc(Cl)cc3)CC2)c1	EBI2 block 55.2 | EBI2 antag conf inactive | EBI2 ag inactive | bGal counter inactive
CCn1c(COc2ccccc2)nnc1SCC(=O)Nc1ccc(N2CCOCC2)cc1	none (no result: H9c2 TAG inh)
O=C(c1ccc(Cl)cc1)N1CCC(O)(CSc2ccccc2)CC1	EBI2 block 67.8 | EBI2 antag conf 71.0 | EBI2 ag inactive | bGal counter inactive
CC(C)NC(=O)C1CCN(C(=O)c2ccc(-c3ccccc3)cc2)CC1	EBI2 block 44.0 (no result: H9c2 TAG inh) | EBI2 antag conf inactive | EBI2 ag inactive | bGal counter inactive
CC(=O)NCCNC(=O)C1(C)Cc2c(-c3ccc(NC(C)=O)cc3)ccnc2O1 (centres undefined)	none (no result: CCR6 antag, APJ ag, APJ antagonist)
Nc1ccn([C@@H]2O[C@H](CNC(=O)[C@@H](Cc3cn(COCc4ccccc4)cn3)NC=O)[C@@H](O)[C@H]2O)c(=O)n1	none (no result: CCR6 antag, APJ ag, APJ antagonist)
Cn1c(=NC(=O)C2CCN(S(=O)(=O)c3cccs3)CC2)sc2ccccc21	EBI2 block 57 | EBI2 antag conf inactive | EBI2 ag inactive | bGal counter inactive
Nc1c(C(=O)c2ccccc2)sc(Nc2ccccc2)c1S(=O)(=O)c1ccccc1	EBI2 block 45.6 (no result: H9c2 TAG inh) | EBI2 antag conf 50.4 | EBI2 ag inactive | bGal counter inactive
O=C(CCCN1C(=O)C2CC=CCC2C1=O)Nc1ccccc1F (centres undefined)	none
Nc1ncnc2c1ncn2[C@@H]1O[C@H](CNC(=O)[C@H](N)Cc2cscn2)[C@@H](O)[C@H]1O	none (no result: APJ ag, APJ antagonist)
Cc1ccc(-c2nc3ccc(C)cn3c2Cc2cccc(Cl)c2)cc1	none (no result: CCR6 antag, H9c2 TAG inh, APJ ag, APJ antagonist)
O=C(c1cc2ccccc2o1)N1CCN(S(=O)(=O)c2cccs2)CC1	EBI2 block 59.4 | EBI2 antag conf 52.9 | EBI2 ag inactive | bGal counter inactive
O=C(c1ccc(Br)s1)N1CCN(C/C=C/c2ccccc2)CC1	EBI2 block 43 (no result: H9c2 TAG inh) | EBI2 antag conf inactive | EBI2 ag inactive | bGal counter inactive
O=C(c1cc2ccccc2o1)N1CCN(CCOc2ccccc2)CC1	EBI2 block 56 | EBI2 antag conf inactive | EBI2 ag inactive | bGal counter inactive
CC1CCN(CC(=O)Nc2cccc(C(=O)Nc3cccc(C(F)(F)F)c3)c2)CC1	none
OC[C@@H]1CN(Cc2ccc(Cl)cc2)C[C@H](n2cnc3c(NC4CC4)ncnc32)O1	EBI2 block 83 (no result: CCR6 antag, APJ ag, APJ antagonist) | EBI2 antag conf 82 | EBI2 ag inactive | bGal counter inactive
S=C(Nc1ccccc1)Nc1ccc2cn[nH]c2c1	none
FC(F)Oc1ccc(NC(=S)Nc2ccc3cn[nH]c3c2)cc1	EBI2 block 53 | EBI2 antag conf inactive | EBI2 ag inactive | bGal counter inactive
CC(C)(C)OC(=O)C[C@@H]1C/C=C\C[C@@H](CC(=O)N[C@H](CO)Cc2ccccc2)C(=O)N2CCC[C@H]2COC1=O	none
O=C(CSc1nnc(-c2ccc(O)cc2)n1Cc1ccco1)N1CCc2ccccc2C1	EBI2 block 76 | EBI2 antag conf inactive | EBI2 ag inactive | bGal counter inactive
Cc1cc(C)cc(NS(=O)(=O)c2c(C)[nH]c(=O)[nH]c2=O)c1	none (no result: H9c2 TAG inh)
O=C(COc1ccc(Br)cc1)N1CCN(S(=O)(=O)/C=C/c2ccccc2)CC1	EBI2 block 92 (no result: H9c2 TAG inh) | EBI2 antag conf 86 | EBI2 ag inactive | bGal counter inactive
CCOc1ccccc1NC(=O)CCS(=O)(=O)c1ccc2c(c1)CCN2C(C)=O	none (no result: H9c2 TAG inh)
Cc1ccc(CNC(=O)N2CCN(S(=O)(=O)c3ccccc3)CC2)cc1	EBI2 block 56 (no result: H9c2 TAG inh) | EBI2 antag conf inactive | EBI2 ag inactive | bGal counter inactive
CC(C)(C)OC(=O)C(Cc1ccc(OC(C)(C)C)cc1)NC(=O)CNC(=O)CNC(=O)OCc1ccccc1 (centres undefined)	none (no result: H9c2 TAG inh)
O=C(c1cc2ccccc2o1)N1CCN(S(=O)(=O)/C=C/c2ccccc2)CC1	EBI2 block 91.5 | EBI2 antag conf 85.9 | EBI2 ag inactive | bGal counter inactive
O=C(NCCc1ccc(Cl)cc1)C1CCN(S(=O)(=O)N2CCCCC2)CC1	EBI2 block 44 (no result: H9c2 TAG inh) | EBI2 antag conf inactive | EBI2 ag inactive | bGal counter inactive
CN(C)c1ccc(/C=N/NC(=S)NCc2ccccc2)cc1	EBI2 block 48.9 | EBI2 antag conf inactive | EBI2 ag inactive | bGal counter inactive
O=C(NN1C(=O)/C(=C/c2cccs2)SC1=S)c1cccnc1	none
Cc1c(NC(=O)CN2C(=O)NC(C)(c3ccccc3)C2=O)c(=O)n(-c2ccccc2)n1C (centres undefined)	none
CCN(CC)CCCN(C(=O)c1ccc(Br)cc1)c1nc(-c2ccc(OC)cc2)cs1	none
O=C(/C=C\c1ccccc1)Oc1cccc2cccnc12	none
O=C(NCCc1c[nH]c2ccccc12)C(=O)NCC(c1ccco1)N1CCN(c2ccc(F)cc2)CC1 (centres undefined)	EBI2 block 41 (no result: H9c2 TAG inh) | EBI2 antag conf inactive | EBI2 ag inactive | bGal counter inactive
COc1ccc(C(C)(O)c2nc(-c3cccc(C(C)C)c3)cs2)cc1 (centres undefined)	none (no result: CCR6 antag, APJ ag, APJ antagonist)
CC1CCN(C(=O)c2cc3c(ccc4ccccc43)o2)CC1	EBI2 block 81.8 (no result: H9c2 TAG inh) | EBI2 antag conf 61.8 | EBI2 ag inactive | bGal counter inactive
O=C(c1cc2ccccc2o1)N1CCN(Cc2ccc3c(c2)OCO3)CC1	EBI2 block 70 | EBI2 antag conf inactive | EBI2 ag inactive | bGal counter inactive
C[C@@H]1CN([C@@H](C)CO)C(=O)CCCn2nncc2CO[C@H]1CN(C)C(=O)Nc1ccccc1F	none (no result: CCR6 antag, APJ ag, APJ antagonist)
Cc1cccc(C)c1N1CCN(C(=O)Nc2ccc3c(c2)OCCO3)CC1	EBI2 block 63.9 | EBI2 antag conf 54.4 | EBI2 ag inactive | bGal counter inactive
O=C(c1ccccc1)N1CCN(C(=O)c2ccc(OC(F)(F)F)cc2)CC1	EBI2 block 52.7 | EBI2 antag conf inactive | EBI2 ag inactive | bGal counter inactive

Screening data (PubChem)
